The chains are these.
B1: tRNA (parent)
chain: GUUCCGUUGGCGUAAUGGUAACGCGUCUCCCUCCUAAGGAGAAGACUGCGGGUUCGAGUCCCGUACGGAACG

Our source for the yeast fitness values is the RNAGym collection of RNA variant scans (doi:10.1126/science.aae0568).

This sample holds only a part of the variants without activity.

This series covers variants of B1. The series can be described thus: yeast fitness relative to wild type (ratio to wild type); higher = fitter; tRNA-Arg(CCU), competitive growth, 37 C, YPD. The method in brief: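 Amplicons of the tRNA-Arg(CCU) gene were sequenced, 100-nucleotide paired-end, from the start population and from each end population of a pooled yeast competition. The competition, in six parallel replicates, lasted 24 hours in YPD at 37°C. Fitness relative to wild type was calculated from changes in genotype frequencies. Genotypes had to have ≥ 100 starting reads, and estimates < 0.5 were set to 0.5.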
As to C31U C33A A43U G48A U53A, the yeast fitness is ≤ 0.5.
For U32A A37C C60A, the yeast fitness was ≤ 0.5.
The same measure for C31A G68U A69C: ≤ 0.5.
The figure for C31U G50A G67A is 0.63; for C31U G52C U54A C66U it is ≤ 0.5; for C31U U47C A65G A69U it is ≤ 0.5.
The same measure for C31U A43G: 1.06.
With U32A C55U, the yeast fitness is 0.501.
As to C31G A57U A69G, the yeast fitness is 0.774.
For C31U C46A G58C A69U, the yeast fitness stood at 0.543.
The same measure for C31G U32C: 0.754; for C31U G48A C61A: 0.532; for U32A: 0.742.
The figure for U32C is 0.966; for C31U U47G it is 0.526.
The same measure for U32A G41C A65U: ≤ 0.5; for C31G C61G C62G: 0.514; for C31G G41A G52C C60U C62G C66G: 0.539.
With U32A G39A G58A C61A C62G, the yeast fitness is ≤ 0.5.
Take U32A A40U G41C C46A G52A: the yeast fitness amounted to 0.656.
The same measure for C31U C66A: 0.774.
The same measure for C31G A43C: 0.932; for C31G A43G: 0.982; for C31U A40U A45U: 0.618.
The same measure for U32A G63U U64A A65U: 0.634; for U32C A42G G63A: 0.556.
As for C31G G67C A69U, the yeast fitness is ≤ 0.5.
As for C31G A36U G48A A57C, the yeast fitness was ≤ 0.5.
Consider C31G C34G C66A, for which the yeast fitness worked out at 0.568.
Consider C31G A70U, for which the yeast fitness is 0.938.
With C31G A70C, the yeast fitness is 0.689.
On to C31U C49U A69U, for which the yeast fitness turned out to be 0.889.
The same measure for C31U U32C C33U: 0.667; for U32C A37U G52A C66A: ≤ 0.5.
In the case of C31G A36C G68A A70C, the yeast fitness was ≤ 0.5.
The figure for C31G U53C U54G is ≤ 0.5.
The same measure for C31G A40G: 0.719; for C31G G51C A70G: ≤ 0.5.
With C31G G51C A70U, the yeast fitness worked out at 0.561.
The same measure for C31G G41A U47C G52C C60U C62G C66G: ≤ 0.5.
The figure for C31U A42G C62U A69C is 0.542.
In the case of C31A U54C U64A, the yeast fitness is ≤ 0.5.
The same measure for C31U G39C G58A: 0.552; for C31G G51A C55G G68C: 0.56; for C31U G58A A65C: 0.65.
As for C31A G50C, the yeast fitness came to 0.566.
The figure for C31G C34U A40C C60A C61A G63A is ≤ 0.5; for C31U C34G C62U A70G it is ≤ 0.5; for C31U G67U A69G it is 0.747.
For the variant C31U G52C A65U, the yeast fitness is ≤ 0.5.
The same measure for C31G A40U C60G G67A: ≤ 0.5.
For C31G U32A C60G, the yeast fitness was ≤ 0.5.
The figure for U32A C33G is 0.706; for C31U G48C C66U it is 0.741; for U32A C34A U53C U64A it is ≤ 0.5.
The same measure for C31G U59A: 0.779.
The figure for C31A U47C C61A is ≤ 0.5.
Regarding C31A G63C G67C, the yeast fitness was ≤ 0.5.
Consider C31U C46U C49U, for which the yeast fitness came out at 0.905.
The figure for C31G C33G G63A is ≤ 0.5; for C31U C60U U64C it is 0.695; for C31U G38C it is 0.845.
As for C31G C34U A40C G50A C55G C62A, the yeast fitness was ≤ 0.5.
C31G C33U U53C U54G C55A: the yeast fitness was ≤ 0.5.
The same measure for U32C A36U G38A G50A: 0.584.
The figure for C31U A40G G48A A70U is 0.533; for C31G U47G U53G C61U G68A it is ≤ 0.5; for U32C A40U C55G it is 0.703.
The figure for C31G G51A is 0.749; for C31G A43U C46G C62U it is ≤ 0.5.
As to U32C A43C G52A C55U C60A, the yeast fitness was ≤ 0.5.
The same measure for C31G A37C A70C: ≤ 0.5; for C31U C62G G68C: 0.507.
The same measure for U32C A40U C55A G56C: ≤ 0.5; for C31G G41A A65C: ≤ 0.5.
The figure for C31U U47C G63A is 0.687.
In the case of C31A G51A G58C, the yeast fitness was found to be 0.561.
The same measure for C31A G39A U47A G68C: ≤ 0.5.
On to C31U U47A G51U, for which the yeast fitness was ≤ 0.5.
The same measure for C31G G44C G67C: ≤ 0.5.
The figure for C31A U32C C46U is ≤ 0.5; for U32A A42U it is 0.861; for C31U C34G G67A it is 0.539.
The figure for C31U G50A A70U is 0.677; for C31U A40C C55G G68A A69U it is 0.581; for C31U U47G G56C it is ≤ 0.5.
Regarding U32C A40G C49G, the yeast fitness was found to be 0.514.
The figure for C31U U54C U59C is 0.562.
The figure for U32C A36U C61U is ≤ 0.5.
The same measure for U32C A36U C61G: ≤ 0.5; for C31U G67C: 0.902.
Regarding C31U C33G G50C, the yeast fitness amounted to 0.508.
The same measure for C31U C34G C49U G52A A69U: ≤ 0.5; for C31A U35A A36U U47C C66U: ≤ 0.5; for C31G A40G A45C U53A: ≤ 0.5.
With C31G C66G, the yeast fitness came to 0.587.
The same measure for C31G C55G A65C: ≤ 0.5.
The figure for C31G C46U is 0.998; for C31U G39A G44A C61U it is ≤ 0.5; for C31G C33U C61U it is ≤ 0.5.
With U32A A70U, the yeast fitness is 0.857.
Take C31A G51A: the yeast fitness was found to be 0.603.
The figure for C31G A43U C46G A70U is 0.527.
The same measure for C31G U54A: 0.655; for C31A G39A G48A C61U A65C: 0.5; for U32A A43G C61U: ≤ 0.5.
The same measure for C31U G56A: 1.04; for C31G C34A C55U U59C: ≤ 0.5; for C31U A36C G41A: ≤ 0.5.
For the variant U32A A37C C66U, the yeast fitness was ≤ 0.5.
The same measure for U32C A42U G51C: 0.533.
For the variant C31G G38U, the yeast fitness worked out at 0.804.
For U32A G52C C55U C61U C66U, the yeast fitness is ≤ 0.5.
The figure for C31U G58C C61A A69U is 0.505; for C31A U35C G41A it is ≤ 0.5.
The same measure for C31U C33U C34G A40C A69C: ≤ 0.5.
For the variant C31G A40G C49U G50C A70C, the yeast fitness is ≤ 0.5.
The same measure for C31G C34G A57C: 0.685; for C31G G41A A43C G51C: 0.562; for U32C A36G G63A: 0.628.
As to U32A U54A, the yeast fitness is ≤ 0.5.
The figure for C31U C61U G68C is ≤ 0.5; for C31U G50A it is 0.904.
The figure for C31G A42U A43C is 1.15; for C31G G51A G68C it is 0.545.
The figure for C31G A37U is 0.728; for C31U U59C it is 1.02; for C31U C46A A65U A69U it is 0.58.
Regarding C31G C34U, the yeast fitness was determined as 0.626.
The figure for C31U C33U A40U A45G is 0.575.
U32A A40C G58C G63A: the yeast fitness is ≤ 0.5.
The figure for C31U C46A A70C is 0.771; for C31U U47A G51U C62U it is ≤ 0.5.
The figure for C31U C34U G50A G52A A57G G67C is ≤ 0.5.
For the variant C31U G56A G63C, the yeast fitness was ≤ 0.5.
As for C31U G44A A45U, the yeast fitness was 0.893.
The same measure for C31A U35A C55G G58C: ≤ 0.5.
The same measure for C31G A42G: 0.721; for C31G A36U U53C C61A G68A: ≤ 0.5.
Regarding C31G A40G C49U G50C, the yeast fitness was ≤ 0.5.
The same measure for C31U C55G A70C: 0.535; for C31G G41A G52C C60U C62G: 0.53.
The figure for C31G U35C is 0.823; for C31U A37G G68C it is ≤ 0.5; for C31G C34U A40C it is 0.526.
The same measure for C31U A45C: 1.25.
Consider C31U A45U, for which the yeast fitness stood at 1.12.
The figure for C31U A36C U53C is 0.569; for C31U A70U it is 1.04; for C31G C33U U59G C66U G68A it is 0.543.
The same measure for C31U A42C U54A: ≤ 0.5; for C31U G52C C60A: 0.632; for U32A C34U C61U: 0.54.
For the variant C31G C55U, the yeast fitness was 0.683.
For C31G C55G, the yeast fitness stood at 0.592.
The figure for U32A A45U A69C is 0.706; for U32C A43C it is 0.83; for C31U G41C C61U it is 0.574.
U32C A40C: the yeast fitness was 0.986.
Consider U32C A40U, for which the yeast fitness was 1.01.
The same measure for C31G C62A: 0.607; for C31A G51C C55G A57U: ≤ 0.5.
The same measure for C31U U53A U59A: ≤ 0.5; for U32A C33U U47A: 0.54; for C31G G63A: 0.848.
U32C A40U A69C: the yeast fitness amounted to 0.747.
The figure for C31U G39C A40U is 0.838.
